The values that follow come from the array DNA melting data of Ke et al. (doi:10.1101/2024.01.08.574731).

A short description of series [1]: folding enthalpy; higher = less favourable; fluorescence melt of hairpins on a sequencing array, two-state fit. Particulars: sodium 0.088 M. The essentials: (§1)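 Melting temperature and folding enthalpy were derived from bootstrapped two-state fits. The fitted temperatures were raised by 9.35 °C to agree with UV melts, and four replicates were combined by inverse variance. The underlying data were Cy3 fluorescence images of library hairpins, with annealed Cy3 and quencher oligos, on a sequenced MiSeq flow cell in 50 mM Na-HEPES pH 8.0, 25 mM NaCl, taken in 2.5 °C steps up to 60 °C, normalised to pre-quench Cy3 and to control constructs.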

Series [2] can be described thus: melting temperature; fluorescence melt of hairpins on a sequencing array, two-state fit, raised by 9.35 °C to match UV melts. To be noted: sodium 0.088 M. Put shortly:
as §1

For the sequence GGGCCCGAAAGGGTACCC ((((((....)))..))), the folding enthalpy in series [1] is -15.1 kcal/mol. Further, the Tm in series [2] was 57.3 °C.

In the case of GGGCCGGCGAAAGCCCCC (((..(((....)))))), in series [1], the folding enthalpy was -11.2 kcal/mol. For the same sequence, in series [2], the Tm was 51 °C.

Regarding GGGCCTCGAAAGAGTCCC (((.(((....))).))), the folding enthalpy in series [1] is -40.7 kcal/mol. For the same sequence, the Tm in series [2] worked out at 54.2 °C.

With GGGCGACCGAAAGGTCCC (((..(((....)))))), the folding enthalpy in series [1] is -13 kcal/mol. Besides, the Tm in series [2] was 49.8 °C.

For GGGCGAGGAAACTCACCC (((.(((....))).))), the folding enthalpy in series [1] is -41 kcal/mol. Moreover, the Tm in series [2] stood at 49.6 °C.

With GGGCGCGGAAACACGCCC (((((.(....).))))), the folding enthalpy in series [1] was -34 kcal/mol. The Tm in series [2] was found to be 66.5 °C.

GGGCGCGGAAACGCACCC (((.(((....))).))): the folding enthalpy in series [1] is -43.8 kcal/mol. In addition, the Tm in series [2] was found to be 62.6 °C.

GGGCGGACGAAAGTCCCC (((..(((....)))))): in series [1], the folding enthalpy is -13.8 kcal/mol. The Tm in series [2] was determined as 50.6 °C.

As for GGGCGGCCGAAAGGCCCC (((..(((....)))))), the folding enthalpy in series [1] is -10.4 kcal/mol. Also, the Tm in series [2] stood at 57.1 °C.

For the sequence GGGCGGCGAAAGCCACCC (((.(((....))).))), the folding enthalpy in series [1] was -26.3 kcal/mol. Besides, the Tm in series [2] is 67.3 °C.

With GGGCGGCGAAAGCCTCCC (((.(((....))).))), the folding enthalpy in series [1] is -21.9 kcal/mol. Besides, the Tm in series [2] turned out to be 61.2 °C.

Take GGGCGGGGAAACCCGTCC ((.((((....)))).)): the folding enthalpy in series [1] was -37.3 kcal/mol. Besides, the Tm in series [2] was 65 °C.

As to GGGCGTGGAAACGCGTCC ((.((.(....).)).)), the folding enthalpy in series [1] is -12.9 kcal/mol. Besides, in series [2], the Tm was 50.7 °C.

With GGGCTACCGAAAGGTCCC (((..(((....)))))), in series [1], the folding enthalpy is -18.8 kcal/mol. Moreover, the Tm in series [2] stood at 39.4 °C.

Consider GGGCTAGAAATAGCCC ((((((....)))))), for which the folding enthalpy in series [1] was -30.3 kcal/mol. The Tm in series [2] worked out at 64 °C.

GGGCTAGGAAACTAGCTC (.(((((....))))).): in series [1], the folding enthalpy is -28.9 kcal/mol. Also, the Tm in series [2] came out at 50.9 °C.

As to GGGCTAGGAAACTGGCTC (.((.((....)).)).), the folding enthalpy in series [1] was -20.4 kcal/mol. Also, in series [2], the Tm turned out to be 40.9 °C.

With GGGCTCCCGAAAGGGCCC (((..(((....)))))), in series [1], the folding enthalpy is -29.5 kcal/mol. Moreover, the Tm in series [2] is 56 °C.

Turning to GGGCTCCGAAAGGACCCC (((.(((....))).))), the folding enthalpy in series [1] was -20.5 kcal/mol. Further, the Tm in series [2] came to 53.9 °C.

Consider GGGCTCGAAAGAGGCCC ((((((....))).))), for which the folding enthalpy in series [1] is -14.3 kcal/mol. Further, in series [2], the Tm is 69 °C.

For GGGCTCGAAAGAGTACCC ((((((....)))..))), the folding enthalpy in series [1] is -17.5 kcal/mol. Further, in series [2], the Tm amounted to 45 °C.

Regarding GGGCTCGAAAGAGTCCCC ((((((....)))..))), the folding enthalpy in series [1] is -15.8 kcal/mol. The Tm in series [2] was 60.3 °C.

Consider GGGCTCGGAAACGGGCTC (.((.((....)).)).), for which, in series [1], the folding enthalpy was -20.2 kcal/mol. Besides, the Tm in series [2] came to 49.6 °C.

For GGGCTGACGAAAGTCCCC (((..(((....)))))), in series [1], the folding enthalpy is -18.1 kcal/mol. In series [2], the Tm is 42.8 °C.

For the sequence GGGCTGCCGAAAGGCCCC (((..(((....)))))), in series [1], the folding enthalpy was -16 kcal/mol. Also, the Tm in series [2] was found to be 46.2 °C.

As for GGGCTGCGAAAGCACCC (((.(((....)))))), the folding enthalpy in series [1] was -21.4 kcal/mol. In addition, in series [2], the Tm came out at 57.2 °C.

For GGGCTGCGAAAGCACCCC (((.(((....))).))), the folding enthalpy in series [1] is -18.2 kcal/mol. For the same sequence, the Tm in series [2] was 57.3 °C.

On to GGGCTGGGAAACCAGTCC ((.((((....)))).)), for which the folding enthalpy in series [1] is -42.5 kcal/mol. Further, the Tm in series [2] worked out at 57.3 °C.

As to GGGCTGGGAAACTAGCCC (((((.(....).))))), the folding enthalpy in series [1] is -45.3 kcal/mol. Besides, the Tm in series [2] is 58.1 °C.

With GGGCTTCGAAAGAAACCC (((.(((....))).))), the folding enthalpy in series [1] is -30.2 kcal/mol. Further, the Tm in series [2] was 49.6 °C.

Regarding GGGCTTCGAAAGAACCC (((.(((....)))))), in series [1], the folding enthalpy is -28.9 kcal/mol. Also, the Tm in series [2] was found to be 48.6 °C.

Turning to GGGCTTGGAAACAGGCTC (.((.((....)).)).), the folding enthalpy in series [1] is -24.4 kcal/mol. Also, in series [2], the Tm was 38.3 °C.

As to GGGCTTGGAAACAGGTCC ((.(.((....)).).)), in series [1], the folding enthalpy is -27.9 kcal/mol. Also, the Tm in series [2] worked out at 39.7 °C.

Turning to GGGGAAGAAATTCCCC ((((((....)))))), the folding enthalpy in series [1] was -30.8 kcal/mol. Further, the Tm in series [2] worked out at 57.1 °C.

Regarding GGGGAAGCGAAAGCTCCC (((..(((....)))))), the folding enthalpy in series [1] was -17.8 kcal/mol. In addition, the Tm in series [2] is 59.8 °C.

On to GGGGAAGGAAACCTCCCC (((((.(....).))))), for which, in series [1], the folding enthalpy is -43.9 kcal/mol. In series [2], the Tm was 47.8 °C.
